In the library only some 2.4% were active in any assay of this set; here they are far more common.
Autophagy mod: autophagy modulators in MEF cells, primary screen, imaging, high-content, MEF GFP-LC3 | MEF GFP-LC3 puncta imaging; test concentration mostly 10 µM | calls only at 10 µM (by protocol) | 190,000 compounds, 0.98% hits;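 active = percentage of spot-positive cells more than 3 SD above its plate mean, without a fluorescence outlier flag or 80% toxicity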
MDM2 E3 inh: MDM2-luciferase reporter signal enhancers, primary screen, MDM2 E3 ligase inhibitor project, cell-based, luminescence, 1536-well; 210,000 compounds, 0.11% hits; E3 ubiquitin-protein ligase Mdm2 (Homo sapiens), Q00987; cell-based MDM2 ubiquitination luciferase reporter, 2 h; 0 = plate control, 100 = twice control, blank-subtracted; signal enhancement, % at 5 µM;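 active = signal enhancement of 30% or more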;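 note: luminescence tracks abundance of the self-degrading MDM2-luciferase fusion protein; higher signal means inhibition of MDM2 E3 ligase activity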
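Test system: mammalian cells stably expressing self-ubiquitinating, self-degrading MDM2 E3–luciferase fusion; Amount: 2000 cells in each well; Medium: DMEM; Schedule: 4 h settle plus 2 h compound, 37 °C; Technique: SteadyLite luciferase luminescence after 15 min room-temperature reagent incubation; Benchmarks: plate control and blank wells.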
L929 necroptosis: inhibitors of zVAD-triggered necroptosis, primary screen, L929 cells; L929 zVAD necroptosis rescue, ATP luminescence, 24 h; with zVAD 60 µM; viability rescue, % at 10 µM; 220,000 compounds, 0.38% hits;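 active = activation, scaled between plate controls, above about 75%, limit read from the data; inactive = activation under that limit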
TNF necrop inh: inhibitors of TNF-alpha triggered necroptosis, primary screen, cell-based, Jurkat FADD-/-, single concentration. Jurkat FADD-/- TNF necroptosis rescue, ATP luminescence, 24 h; 0 = TNF only, 100 = no-TNF cells. activation (protection from cell death), % at 10 µM. 220,000 compounds, 0.068% hits. AID 463075, 2010;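 active = activation, meaning protection from cell death, of at least 50% relative to plate controls; inactive = activation below 50%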;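 note: necroptosis triggered by 40 ng/mL TNF-alpha added together with compound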
Hck Nef HTS: inhibitors of Nef-activated human Hck kinase, primary screen, biochemical, Z-Lyte FRET, 384-well, Hck-YEEI | 220,000 compounds, 0.68% hits | Recombinant Hck-YEEI plus Nef, Z-Lyte FRET kinase assay | inhibition, % at 20 µM;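 active = Hck-Nef kinase inhibition above about 50%, limit read from the data; inactive = inhibition below that limit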
Target sequence (P08631 whole entry, looked up): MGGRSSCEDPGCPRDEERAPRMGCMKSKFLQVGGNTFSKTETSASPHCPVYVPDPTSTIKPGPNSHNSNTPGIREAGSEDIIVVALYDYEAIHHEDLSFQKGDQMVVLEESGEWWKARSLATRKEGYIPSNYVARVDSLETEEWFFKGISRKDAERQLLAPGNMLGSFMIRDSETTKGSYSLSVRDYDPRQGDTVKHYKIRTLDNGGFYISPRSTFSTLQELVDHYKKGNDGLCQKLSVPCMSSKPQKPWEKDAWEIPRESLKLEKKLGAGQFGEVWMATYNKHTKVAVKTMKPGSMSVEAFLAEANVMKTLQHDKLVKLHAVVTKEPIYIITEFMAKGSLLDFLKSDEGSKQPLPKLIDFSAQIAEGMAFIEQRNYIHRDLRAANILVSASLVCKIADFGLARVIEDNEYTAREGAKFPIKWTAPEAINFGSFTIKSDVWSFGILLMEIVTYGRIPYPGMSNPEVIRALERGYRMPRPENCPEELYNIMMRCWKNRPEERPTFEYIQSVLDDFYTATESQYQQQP
Dynein cargo inh: inhibitors of GR-EGFP nuclear translocation, primary screen, dynein cargo transport inhibitor project, imaging, high-content, 3617.4 mouse cells | test concentration mostly 20 µM; stimulated with dexamethasone, 1 µM; hits give low values | AID 1381, 2008 | 220,000 compounds, 0.47% hits | z-score, hits read low;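 active = plate z-score of nuclear minus cytoplasmic receptor signal below a set negative limit, without overly bright fluorescence or cell loss, cut at about -3.5 in these data, passing the limit was not always enough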;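 note: z-score of nuclear minus cytoplasmic ring GR-EGFP intensity difference per well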
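Buffer or medium: tet-free medium with charcoal-stripped serum / Also added: dexamethasone agonist, 1.0 µM final, for 30 min / Timing: induction 48 h, compound 1 h, agonist 30 min / Measured by: high-content fluorescence imaging after fixation / Read-out: nuclear-to-cytoplasmic GR-EGFP distribution per well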
A number is an active result; – = inactive; · = not tested or not shown; + = active, no number; ! = a repeat was not active.

SMILES | Autophagy mod | MDM2 E3 inh | L929 necroptosis | TNF necrop inh | Hck Nef HTS | Dynein cargo inh
CCCCNC(=O)Oc1c(Br)cc2sc(=O)oc2c1Br | · | – | – | – | 56 | –
CCCCOc1ncnc2c1[nH]c1ccc(C)cc12 | · | – | – | – | – | –
Cc1cc(C)c2c(n1)nn1c(NCCOCCO)cc(C)nc21 | – | – | – | – | 50.8 | –
O=C(O)c1c(Cl)nc2ccccn12 | – | – | – | – | – | –
O=C(OC(C(=O)O)C(OC(=O)c1ccccc1)C(=O)NCc1ccccc1)c1ccccc1 (configuration not stated) | – | – | – | – | – | –
O=c1c2ccccc2nc2c3ccccc3c(NCCN3CCOCC3)nn12 | + | – | – | – | – | –
CCOc1ccc(C2C(C(=O)c3cccs3)=C(O)C(=O)N2Cc2cccnc2)cc1 (configuration not stated) | + | – | – | – | – | –
O=C(CCC1CCCCC1)NNC(=O)NC12CC3CC(CC(C3)C1)C2 | – | – | – | – | – | –
CCCCN(CC)CCCNC(=S)Nc1ccc2nc(N3CCN(C)CC3)cc(C)c2c1 | + | – | – | – | – | –
Cc1ccc(/C=C/C2=Cc3c(sc(NC(=O)CSc4n[nH]c(N)n4)c3C#N)C(C)(C)C2)o1 | – | – | – | – | 64 | –
CC12CCC(=O)N1c1c(sc3nc(N4CCOCC4)c4c(c13)CCCC4)C(=O)N2 (configuration not stated) | – | – | – | – | 60.8 | –
COc1ccccc1NC(=O)N1CCC(c2nnc(SCC(N)=O)n2C)CC1 | – | – | – | – | – | –
CCOC(=O)c1c(NC(=O)CSc2nc(C)cc(C)c2C#N)sc(C(C)=O)c1C | + | – | – | – | – | –
CCCc1nn(C)c(C(=O)Nc2cccc3ccccc23)c1Cl | + | – | – | – | – | –
O=C(CSc1nc2ccccc2c(=O)n1CCCN1CCOCC1)N1CCN(c2ccccc2)CC1 | + | – | – | – | – | –
Cc1csc(SCC(=O)NC(=O)NC2CCCC2)n1 | – | – | – | 56 | – | –
CC1CCC(C(C)C)C(OC(=O)Cn2c(-c3ccccc3)[n+](C)c3ccccc32)C1 (configuration not stated) | +! | – | – | – | – | –
COc1ccc(/C=C2\SC(=S)N(CC(=O)N3CCN(C)CC3)C2=O)cc1 | · | – | – | – | – | –
COCCNC(=O)c1ccccc1NC(=O)CSc1ccc(C)cc1 | – | – | – | – | – | –
O=C(Cc1ccc(-n2c(=O)c3ccccc3n(Cc3ccccc3Cl)c2=O)cc1)NCC1CCCO1 (configuration not stated) | – | 30 | – | – | – | –
CCN(CC)c1ccc2c(O)cc(=O)oc2c1 | – | – | – | – | – | –
O=c1oc2ccccc2c(O)c1/C=C1\C=Nc2ccccc21 | – | – | – | – | – | –
Cc1ccc(NC(=S)N(CCCN2CCOCC2)Cc2ccco2)cc1C | – | – | – | – | – | –
CC(C)c1cc(NCC2CCCO2)n2c(nc3ccccc32)c1C#N (configuration not stated) | – | – | – | – | 107.9 | –
Cc1c2ccccc2nc2c(F)c(N(C)C)c(F)c(F)c12 | + | – | – | – | – | –
SMILES | Autophagy mod | MDM2 E3 inh | L929 necroptosis | TNF necrop inh | Hck Nef HTS | Dynein cargo inh
O=C(CN1CCN(c2ccc(O)cc2)CC1)Nc1cc(S(=O)(=O)N2CCCCC2)ccc1Cl | – | – | – | – | 61 | –
CC(/C=C1\SC(=S)N(NC(=O)c2ccc(C)cc2)C1=O)=C\c1ccccc1 | – | – | – | – | – | –
Cc1ccc(C(C#N)c2ccc3c(C(F)(F)F)cc(C(F)(F)F)nc3n2)cc1 (configuration not stated) | + | – | – | – | – | –
CCc1ccc(CN2CCCC(CNS(=O)(=O)c3ccc(OC)cc3)C2)cc1 (configuration not stated) | + | – | – | – | – | –
O=c1c2[nH]c3ccc(Br)cc3c2ncn1Cc1ccncc1 | · | – | – | – | – | –
Cc1nn(CCC(=O)O)c2nc(-c3cccnc3)cc(C(F)(F)F)c12 | – | – | – | – | – | –
CCOC(=O)N1CCc2c(sc(NC(=O)CN3CCN(C)CC3)c2C(=O)Nc2ccccc2)C1 | – | – | – | – | – | –
CCN(CC)S(=O)(=O)c1ccc(OC)c(NC(=O)COc2ccc3c(C)cc(=O)oc3c2)c1 | – | – | – | – | – | –
CN(C)CCNC(=O)c1ccc(Cl)s1 | – | – | – | – | – | –
CC(C)COC(=O)Cn1cnc2ccc(Br)cc2c1=O | – | – | – | 57 | – | –
CCOC(=O)N1CCN(S(=O)(=O)/C=C/c2ccccc2)CC1 | – | – | – | – | – | –
CCOC(=O)C1=C(c2ccccc2)NC(SCC(=O)Nc2cccc(C)c2)=C(C#N)C1c1ccco1 (configuration not stated) | + | – | – | – | – | –
CCCc1cc(=O)oc2c(CN3CCOCC3)c(O)ccc12 | – | – | – | – | 65.2 | –
CC(=O)Nc1ccc(S(=O)(=O)Nc2nc3cc4c(cc3nc2Cl)OCCO4)cc1 | · | – | – | – | 89.1 | –
O=C(CSc1nnc(-c2ccco2)o1)c1ccc[nH]1 | – | – | – | – | – | –
COc1cccc(OCCn2cc(/C=N/NC(=O)c3ccncc3)c3ccccc32)c1 | + | – | – | – | – | –
CCOC(=O)c1cnn(-c2ccc(Cl)cc2)c1C1CCN(C(=O)OC(C)(C)C)CC1 | – | – | – | – | – | –
c1ccc2sc(NC3=NCN(CC4CCCO4)CN3)nc2c1 (configuration not stated) | – | – | – | – | – | –
COc1ccc(-c2nn3c(C4CCCCC4)nnc3s2)cc1OC | – | – | – | – | – | –
COC(=O)Nc1ccc(S(=O)(=O)N2CCCC(C(=O)N3CCCCCC3)C2)cc1 (configuration not stated) | + | – | – | – | – | –
C/C(=N\NC(=O)C(c1ccccc1)c1ccccc1)c1ccccn1 | + | – | – | – | – | –
CC(NC(=O)C(c1ccccc1)c1ccccc1)C(=O)N1CCCCC1 (configuration not stated) | – | – | – | – | – | –
COc1ccc(-c2nnc(Nc3ccc(CC(N)=O)cc3)c3ccccc23)cc1 | – | – | – | – | – | –
